Reference: ChEMBL document CHEMBL2034884, “Synthesis, in vitro and in silico screening of ethyl 2-(6-substituted benzo[d]thiazol-2-ylamino)-2-oxoacetates as protein-tyrosine phosphatase 1B inhibitors” (Eur J Med Chem, 2012)
The source made the active and inactive calls. The calls are words filed in the database; no cut-off is given here.

What was measured:
[1] = molecular target: T1, Tyrosine-protein phosphatase non-receptor type 1 (Homo sapiens) (UniProt P18031); test: Inhibition of human recombinant GST-tagged PTP1B expressed in Escherichia coli TB1 cells using p-NPP as substrate at 40 uM
T1 sequence (whole entry): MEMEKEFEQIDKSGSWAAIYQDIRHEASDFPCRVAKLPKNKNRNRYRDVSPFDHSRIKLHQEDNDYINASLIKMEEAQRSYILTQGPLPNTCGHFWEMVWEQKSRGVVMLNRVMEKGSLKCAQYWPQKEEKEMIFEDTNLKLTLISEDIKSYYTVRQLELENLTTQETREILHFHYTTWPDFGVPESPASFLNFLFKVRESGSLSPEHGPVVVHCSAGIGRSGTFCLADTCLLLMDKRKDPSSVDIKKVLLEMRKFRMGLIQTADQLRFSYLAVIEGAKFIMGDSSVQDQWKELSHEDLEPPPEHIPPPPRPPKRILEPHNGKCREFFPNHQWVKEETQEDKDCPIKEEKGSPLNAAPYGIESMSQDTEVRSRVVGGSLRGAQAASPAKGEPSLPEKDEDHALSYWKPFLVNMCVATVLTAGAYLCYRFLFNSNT
Procedure, shortened: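 PTP-1B was cleaved from GST with thrombin and gel-filtered. Assay: 0.075 M β,β-dimethylglutarate buffer pH 7.0 with 1 mM EDTA and 1 mM DTT, 2.5 mM p-NPP, compound 40 μM final, DMSO control, 37 °C, 0.16 μg enzyme per 1 mL assay. Stopped with KOH; p-nitrophenol read at 400 nm. Residual activity is % of control, four assays, mean ± S.E.M.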

Rattus norvegicus [2] = test: Hypoglycemic activity in glucose-fed normoglycemic Wistar rat assessed as decrease in rise of blood glucose at 5 to 10 mg/kg, po single dose measured up to 4 hrs post dose by oral glucose tolerance test; type: functional, organism-based
Procedure, shortened: (§1)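 Male Wistar rats (200–250 g), fasted 18 h, n = 5 per group. Test agents were given orally as suspensions at the listed doses, with vehicle controls. A 2 g/kg glucose load was given by the same route 10 min later. Tail-tip blood was sampled at 0, 0.5, 1, 2, 3 and 4 h. Glucose was read by the glucose oxidase glucometer method.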

Rattus norvegicus [3] = test: Hypoglycemic activity in normoglycemic Wistar rat at 10 mg/kg, po administered as single dose measured up to 3 hrs post dose; type: functional, organism-based; set-up: dose 10 mg/kg
Procedure, shortened: (§2)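 Male Wistar rats (200–250 g), n = 5 per group, given a single oral/intragastric dose suspended in 5% Tween 80. Vehicle controls received 5% Tween 80. Caudal-vein blood was taken at 0, 1, 3, 5 and 7 h and glucose read with a glucose oxidase glucometer. Results are % glycemia change versus 0 h, mean ± S.E.M., ANOVA p < 0.05.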

Rattus norvegicus [4] = test: Hypoglycemic activity in glucose-fed normoglycemic Wistar rat assessed as decrease in rise of blood glucose at 4 mg/kg, po single dose measured up to 4 hrs post dose by oral glucose tolerance test; type: functional, organism-based; set-up: dose 4 mg/kg; procedure, shortened: as §1
Rattus norvegicus [5] = test: Hypoglycemic activity in normoglycemic Wistar rat at 100 mg/kg, po administered as single dose measured up to 5 hrs post dose; type: functional; procedure, shortened: as §2
[6] = molecular target: T1, Tyrosine-protein phosphatase non-receptor type 1 (Homo sapiens); test: Reversible inhibition of human recombinant GST-tagged PTP1B expressed in Escherichia coli TB1 cells using p-NPP as substrate at 100 uM after 1 hr at 37 degC
Procedure, shortened: (§3)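 The enzyme, cleaved from GST, was preincubated for 1 h at 4 °C or 37 °C with 100 μM compound or a DMSO control. It was then diluted 400-fold into assay solution, and residual activity was measured at 37 °C with 5 mM p-NPP final, read at 400 nm. Triplicates, mean ± S.E.M.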

[7] = molecular target: T1, Tyrosine-protein phosphatase non-receptor type 1 (Homo sapiens); test: Reversible inhibition of human recombinant GST-tagged PTP1B expressed in Escherichia coli TB1 cells using p-NPP as substrate at 100 uM after 1 hr at 4 degC; procedure, shortened: as §3
Rattus norvegicus [8] = test: Hypoglycemic activity in glucose fed normoglycemic Wistar rat assessed as decrease in rise of blood glucose at 100 mg/kg, po single dose measured up to 4 hrs post dose by oral glucose tolerance test; type: functional; set-up: scale not given: the % may be the effect or the level left; procedure, shortened: as §1
[9] = molecular target: T2, Tyrosine-protein phosphatase non-receptor type 1 (Homo sapiens, UniProt P18031); test: Mixed-type inhibition of human recombinant GST-tagged PTP1B expressed in Escherichia coli TB1 cells using p-NPP as substrate by double reciprocal plot analysis
T2 sequence (P18031 whole entry): T1 sequence (whole entry)
Procedure, shortened: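 Thrombin-cleaved, gel-filtered PTP-1B in pH 7.0 β,β-dimethylglutarate/EDTA/DTT buffer at 37 °C. Initial p-NPP hydrolysis rates were measured at eight substrate concentrations (0.5–40 mM) with increasing inhibitor concentrations. p-Nitrophenol was read at 400 nm, and Km/Vmax changes were analysed by double reciprocal plots.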

[10] = molecular target: T2, Tyrosine-protein phosphatase non-receptor type 1; test: Inhibition of human recombinant GST-tagged PTP1B expressed in Escherichia coli TB1 cells using p-NPP as substrate
[11] = molecular target: T1, Tyrosine-protein phosphatase non-receptor type 1 (Homo sapiens); test: Slow binding inhibition of human recombinant GST-tagged PTP1B expressed in Escherichia coli TB1 cells using p-NPP as substrate
Procedure, shortened: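 p-Nitrophenol release from p-NPP by PTP-1B was followed over time at 400 nm at several inhibitor concentrations, at 37 °C, pH 7.0. Progress curves were examined for linearity, with and without 30 min enzyme–inhibitor preincubation before the assay.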

Rattus norvegicus [12] = test: Hypoglycemic activity in normoglycemic Wistar rat at 100 mg/kg, po administered as single dose measured up to 3 hrs post dose; type: functional; procedure, shortened: as §2

In the case of `CCOC(=O)C(=O)Nc1nc2ccc(OCC)cc2s1`, the inhibition [1] is reported as “inactive”.

`CCOC(=O)C(=O)Nc1nc2ccc(N)cc2s1` was tested, and the inhibition [1] was “inactive”.

For `COc1ccc(Cl)cc1C(=O)NCCc1ccc(S(=O)(=O)NC(=O)NC2CCCCC2)cc1`, the Activity (Rattus norvegicus [2]) was “Active” and the Activity (Rattus norvegicus [3]) was “Active”.

For `CCOC(=O)C(=O)Nc1nc2ccccc2s1`, the inhibition [1] was “inactive”.

`CCOc1cc(CC(=O)N[C@@H](CC(C)C)c2ccccc2N2CCCCC2)ccc1C(=O)O` was tested, and the Activity (Rattus norvegicus [4]) was “Active”.

With `CCOC(=O)C(=O)Nc1nc2ccc([N+](=O)[O-])cc2s1` the inhibition [1] was “inactive”.

With `CCOC(=O)C(=O)Nc1nc2ccc(OC)cc2s1` the inhibition [1] was “inactive”.

With `CCOC(=O)C(=O)Nc1nc2ccc(C)cc2s1` the Activity (Rattus norvegicus [5]) was 26%, the inhibition [6] was “Active” and the inhibition [7] was “Active”. For the same compound, the Activity (Rattus norvegicus [8]) was >20%, the Ki [9] was 6.2 µM and the IC50 [10] was 11 µM. For the same compound, the inhibition [11] was “inactive”.

With `CCOC(=O)C(=O)Nc1nc2ccc(F)cc2s1` the inhibition [6] was “Active”, the inhibition [7] was “Active” and the Ki [9] was 7.9 µM. The IC50 [10] was 8.7 µM and the inhibition [11] was “inactive”.

In the case of `CCOC(=O)C(=O)Nc1nc2ccc(Cl)cc2s1`, the inhibition [6] is reported as “Active”, the inhibition [7] is reported as “Active” and the Activity (Rattus norvegicus [8]) is reported as >20%. It also gave a Ki [9] of 7.9 µM, an Activity (Rattus norvegicus [12]) of 30% and an IC50 [10] of 10.1 µM. The inhibition [11] was “inactive”.

For `CCOC(=O)C(=O)Nc1nc2ccc(S(C)(=O)=O)cc2s1`, the inhibition [1] was “inactive”.
